Screening data as filed in PubChem BioAssay.
An excerpt weighted towards active compounds, which were near 5.9% of everything screened.
HUVEC inhibit: blocks proliferation of human endothelial cells. viability, % at 10 µM (by protocol). HUVEC proliferation, CellTiter-Glo luminescence, 72 h; hits give low values. 1.1% of 86,000 active;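 active = viability at or below 30%; inactive = viability above 30%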;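 note: 100% = median luminescence of DMSO-only cell control wells on each plate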
H69AR inhibit: growth inhibitors of human H69AR lung tumor cells | 6% of 85,000 active | H69AR lung tumor viability, ATP luminescence, 72 h; hits give low values | viability, % at 10 µM | AID 598;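 active = viability at or below 40%; inactive = viability above 40%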;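 note: multidrug resistant small cell line overexpressing MRP-1 efflux transporter; 100% = mean luminescence of untreated control wells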
PTK2B oligo ant: blocks oligomerization of human Pyk2 in cells; Q293 cells, Pyk2 FERM NanoBiT luminescence; hits give low values; z-score (the deposit names both 25 µM and 10 µM); 0.83% of 99,000 active; AID 1347419;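 active = Z-score of -3 or lower, scaled per plate to the spread of control and sample wells; inactive = z-score above -3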;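 note: negative z-score means lost luminescence so less FERM oligomerization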
Target sequence (Q14289 whole entry, looked up): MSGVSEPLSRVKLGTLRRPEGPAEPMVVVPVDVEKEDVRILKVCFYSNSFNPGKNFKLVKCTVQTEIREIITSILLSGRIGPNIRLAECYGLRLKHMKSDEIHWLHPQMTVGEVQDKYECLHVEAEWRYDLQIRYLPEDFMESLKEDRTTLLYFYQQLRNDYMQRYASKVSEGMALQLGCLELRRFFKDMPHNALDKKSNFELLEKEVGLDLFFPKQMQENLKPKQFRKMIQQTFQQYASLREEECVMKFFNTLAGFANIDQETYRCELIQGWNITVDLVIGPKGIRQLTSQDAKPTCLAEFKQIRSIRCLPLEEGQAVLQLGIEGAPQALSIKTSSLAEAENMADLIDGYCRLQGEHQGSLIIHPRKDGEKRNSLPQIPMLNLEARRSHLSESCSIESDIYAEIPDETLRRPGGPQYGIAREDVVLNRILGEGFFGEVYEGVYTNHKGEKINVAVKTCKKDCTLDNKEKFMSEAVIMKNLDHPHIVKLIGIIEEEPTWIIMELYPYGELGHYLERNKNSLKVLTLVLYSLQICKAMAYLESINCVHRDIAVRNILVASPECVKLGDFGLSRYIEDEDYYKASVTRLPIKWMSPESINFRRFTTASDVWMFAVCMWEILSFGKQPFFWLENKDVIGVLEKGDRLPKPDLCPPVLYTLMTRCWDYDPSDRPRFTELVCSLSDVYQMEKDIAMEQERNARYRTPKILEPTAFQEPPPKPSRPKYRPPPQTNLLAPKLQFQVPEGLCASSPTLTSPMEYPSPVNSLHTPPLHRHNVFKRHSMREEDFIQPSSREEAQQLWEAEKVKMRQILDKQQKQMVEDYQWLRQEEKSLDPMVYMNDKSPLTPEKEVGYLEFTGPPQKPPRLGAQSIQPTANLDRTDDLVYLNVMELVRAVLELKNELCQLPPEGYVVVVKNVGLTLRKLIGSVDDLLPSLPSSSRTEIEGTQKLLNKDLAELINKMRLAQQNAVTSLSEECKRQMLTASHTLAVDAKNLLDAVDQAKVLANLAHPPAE
Lung fibro prol: blocks proliferation of human lung fibroblasts. LL 47 human lung fibroblast viability, ATP luminescence; hits give low values. viability, % at 10 µM. 1.1% of 85,000 active;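 active = viability at or below 50% in the single dose screen; inactive = viability above 50%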;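 note: compound exposure lasted 72 h before the ATP readout; 100% = median luminescence of untreated cell-only wells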
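test system = LL 47 human lung fibroblasts | amount = 1,150 fibroblasts seeded per well | medium = 15% FBS in IMEM | times = overnight cell rest, 72 h compound treatment at 37 °C | measured by = CellTiter-Glo luminescence measuring cellular ATP | read-out = viability percentage against median untreated-cell control | benchmarks = cell-only wells, no compound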
Jurkat tox 60K: cytotoxicity toward Jurkat cells. Jurkat E6.1 viability, ATP luminescence, 48 h. inhibition, % at 4 µM. 1.2% of 56,000 active. AID 463;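 active = inhibition above the mean inhibition of all tested compounds plus 3 SD, cut at about 28% in these data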
MT1-MMP txn act: activates MT1-MMP transcription | 0.16% of 86,000 active | activation factor at 10 µM | AID 750 | HT1080 MT1-MMP promoter luciferase reporter, luminescence, overnight; hits give high values;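 active = activation factor of at least 2 for MT1-MMP transcription at 10 µM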
An asterisk follows results filed as active.

CN1/C(=C\C=Nc2ccccc2)C(C)(C)c2ccccc21 was read as PTK2B oligo ant -0.1.
Screening CCOC(=O)c1c2c(n(C)c1C)C(=O)C(=O)c1ccc(Br)cc1-2 returned HUVEC inhibit 3.3*, H69AR inhibit 1.6*, PTK2B oligo ant -3.5*, Lung fibro prol 3.0* and MT1-MMP txn act 0.7.
`O=S1(=O)C=C(Sc2nc3ccccc3s2)c2ccccc21` gave HUVEC inhibit 12*, H69AR inhibit 103, Lung fibro prol 3.1*, Jurkat tox 60K 102* and MT1-MMP txn act 1.2.
`CC(C)c1nc(SCc2c(F)cccc2Cl)c2c(=O)n(C)c(=O)n(C)c2n1` gave HUVEC inhibit 56, H69AR inhibit 38*, Lung fibro prol 83, Jurkat tox 60K -8 and MT1-MMP txn act 1.1.
CCOC(=O)c1sc(NC(=O)CCN2C(=O)c3cccc([N+](=O)[O-])c3C2=O)c(C(=O)OCC)c1C was read as PTK2B oligo ant -0.17.
Screening COc1ccccc1NC(=O)N(Cc1cc2cc(OC)c(OC)cc2[nH]c1=O)CC1CCCO1 (centres undefined) returned HUVEC inhibit 86, H69AR inhibit 79, PTK2B oligo ant -0.88, Lung fibro prol 99, Jurkat tox 60K -7 and MT1-MMP txn act 1.
`CCC(C)NC(=O)c1ccc(CS(=O)(=O)Cc2ccc(Cl)cc2)o1` (centres undefined) gave HUVEC inhibit 104, H69AR inhibit 101, PTK2B oligo ant 1.3, Lung fibro prol 98 and MT1-MMP txn act 1.2.
CCCn1c(CNc2ccccc2O)nc2ccccc21 was read as HUVEC inhibit 100, H69AR inhibit 27*, PTK2B oligo ant -0.82, Lung fibro prol 101, Jurkat tox 60K -6 and MT1-MMP txn act 0.9.
For O=C(COC(=O)Cc1cn2ccsc2n1)Nc1nc2ccccc2s1 the results were HUVEC inhibit 96, H69AR inhibit 7.2*, PTK2B oligo ant -0.07, Lung fibro prol 93, Jurkat tox 60K 3 and MT1-MMP txn act 1.2.
NC(=O)C1CCCNC1 (centres undefined) was read as HUVEC inhibit 113, H69AR inhibit 92, Lung fibro prol 103 and Jurkat tox 60K 0.
CCOCCCNC(=O)c1ccc(OC)cc1 was read as HUVEC inhibit 92, H69AR inhibit 89, PTK2B oligo ant 0.73, Lung fibro prol 99, Jurkat tox 60K -6 and MT1-MMP txn act 1.3.
COc1cccc(C(=O)Nc2cccc(-c3nnc(-c4ccco4)o3)c2)c1 was read as HUVEC inhibit 45, H69AR inhibit 38*, PTK2B oligo ant -1.2, Lung fibro prol 97 and MT1-MMP txn act 0.9.
Screening Cn1ncc(N=Cc2ccccc2O)c1C(=O)Nc1ccccc1 returned HUVEC inhibit 98, H69AR inhibit 37*, PTK2B oligo ant 0.06, Lung fibro prol 105 and MT1-MMP txn act 1.
COc1cccc(OC)c1-c1nnc(-c2cn(C)c3ccccc23)o1 was read as HUVEC inhibit 86, H69AR inhibit 97, PTK2B oligo ant -0.35, Lung fibro prol 97, Jurkat tox 60K -7 and MT1-MMP txn act 1.2.
For Cc1ccsc1C(=O)N1CC(=O)Nc2ccccc21 the results were HUVEC inhibit 89, H69AR inhibit 30*, PTK2B oligo ant 0.65, Lung fibro prol 93, Jurkat tox 60K 10 and MT1-MMP txn act 1.1.
`CCNc1ccc(Br)cc(C(=O)/C=C/c2ccccc2Cl)c1=O` gave HUVEC inhibit 7.6*, H69AR inhibit 2.0*, PTK2B oligo ant 0.27, Lung fibro prol 40* and MT1-MMP txn act 1.1.
For Cc1ccc(NC(=S)NC(NC(=O)c2ccco2)C(Cl)(Cl)Cl)cc1 (centres undefined) the results were HUVEC inhibit 84, H69AR inhibit 22*, PTK2B oligo ant -0.35 and Lung fibro prol 96.
For COc1cc(-c2nc3cnccn3c2Nc2ccc(C(C)C)cc2)ccc1O the results were HUVEC inhibit 3.2*, H69AR inhibit 0.5*, PTK2B oligo ant -0.87, Lung fibro prol 46* and MT1-MMP txn act 1.4.
Screening Cc1nnc(NC(=O)CSc2nnc(Cc3cccn3C)n2CCc2ccccc2)s1 returned HUVEC inhibit 105, H69AR inhibit 71, PTK2B oligo ant 0.31, Lung fibro prol 96, Jurkat tox 60K 8 and MT1-MMP txn act 1.3.
For Cc1ccc(C)c(CSc2ncccc2C(=O)O)c1 the results were HUVEC inhibit 89, H69AR inhibit 87, Lung fibro prol 100 and MT1-MMP txn act 1.
Screening Cc1onc(-c2ccccc2)c1C(=O)Nc1nnc(-c2ccncc2)s1 returned HUVEC inhibit 88, H69AR inhibit 80, PTK2B oligo ant -3.2*, Lung fibro prol 103, Jurkat tox 60K 0 and MT1-MMP txn act 1.1.
COc1ccc(-c2cc(C(=O)Nc3c(C)nn(Cc4ccccc4Cl)c3C)no2)cc1OC was read as HUVEC inhibit 47, H69AR inhibit 20*, PTK2B oligo ant -0.29, Lung fibro prol 81, Jurkat tox 60K 1 and MT1-MMP txn act 1.
Screening Cc1cc2oc3c(c(=O)c2cc1C)C(c1cccc(Br)c1)N(Cc1ccco1)C3=O (centres undefined) returned HUVEC inhibit 40, H69AR inhibit 4.5*, PTK2B oligo ant -1.9, Lung fibro prol 54, Jurkat tox 60K 6 and MT1-MMP txn act 1.1.
`COc1cc(NC(=O)c2cccs2)c(C(=O)OCC(=O)NC(=O)NCc2ccccc2)cc1OC` gave HUVEC inhibit 74, H69AR inhibit 27*, PTK2B oligo ant -0.03, Lung fibro prol 100 and MT1-MMP txn act 1.1.
For Cc1ccc(C)c(C(=O)Cn2ncc(Cl)c(Cl)c2=O)c1 the results were HUVEC inhibit 2.2*, H69AR inhibit 0.4*, PTK2B oligo ant -0.74, Lung fibro prol 2.1* and MT1-MMP txn act 0.8.
For CCOc1cc(NC(=O)c2ccco2)c(OCC)cc1NC(=O)c1cc(OC)c(OC)c(OC)c1 the results were HUVEC inhibit 90, H69AR inhibit 65, PTK2B oligo ant 0.35, Lung fibro prol 97, Jurkat tox 60K 2 and MT1-MMP txn act 0.9.
For Cc1ccc(C2NC(=O)NC(O)(C(F)(F)F)C2C(=O)c2ccccc2)o1 (centres undefined) the results were HUVEC inhibit 99, H69AR inhibit 90, PTK2B oligo ant -0.09, Lung fibro prol 91, Jurkat tox 60K -3 and MT1-MMP txn act 1.1.
Screening COc1cccc(-c2nc(-c3ccc(NC(=O)c4cccs4)cc3)no2)c1 returned PTK2B oligo ant -0.93.
`Cc1ccc2occ(C(c3nnnn3C3CCCC3)N3CCN(C(=O)c4ccco4)CC3)c(=O)c2c1` (centres undefined) gave HUVEC inhibit 93, H69AR inhibit 60, PTK2B oligo ant -0.46, Lung fibro prol 100, Jurkat tox 60K 8 and MT1-MMP txn act 1.1.
Screening COCCNC(=O)[C@H](C)/C=C(\I)C(NC(=O)OCc1ccccc1)c1ccc(C(=O)OC)cc1 (some centres undefined) returned MT1-MMP txn act 1.1.
